# Data published in ChEMBL document CHEMBL2010794, “Discovery of nor-seco himbacine analogs as thrombin receptor antagonists” (Bioorg Med Chem Lett, 2012).
# Activity calls are given as the source filed them. No cut-off for these calls is given here.
# Key:
# [1] = AUC (0 to 6 hrs) in rat at 10 mg/kg, po; type: ADME, organism-based; set-up: time < 6 hr, dose 10 mg/kg, route oral; conditions: plasma
# Procedure, shortened: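 Rats given a single 10 mg/kg oral dose in 0.4% methylcellulose; plasma levels followed up to 6 h; AUC from 0 to 6 h reported in ng h/mL.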
# [2] = target: T1, Proteinase-activated receptor 1 (Homo sapiens, UniProt P25116); assay: Displacement of [3H]haTRAP from human PAR1 after 1 hr by TopCount scintillation counting; conditions: read-out: IC50
# T1 sequence (P25116 whole entry): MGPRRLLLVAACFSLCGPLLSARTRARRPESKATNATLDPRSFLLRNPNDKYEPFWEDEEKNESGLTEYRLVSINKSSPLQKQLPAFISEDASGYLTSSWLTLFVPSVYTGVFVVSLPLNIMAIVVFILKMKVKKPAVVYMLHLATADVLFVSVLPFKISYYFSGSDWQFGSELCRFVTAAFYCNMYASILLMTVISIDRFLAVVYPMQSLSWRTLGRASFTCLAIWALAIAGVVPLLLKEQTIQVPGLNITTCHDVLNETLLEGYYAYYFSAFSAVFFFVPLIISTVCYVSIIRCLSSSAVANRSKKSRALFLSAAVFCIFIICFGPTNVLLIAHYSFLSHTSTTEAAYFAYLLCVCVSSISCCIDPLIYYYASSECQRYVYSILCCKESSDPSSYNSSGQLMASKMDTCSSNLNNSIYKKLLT
# Procedure, shortened: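 PAR-1 receptors isolated from human platelets; competition binding against [³H]haTRAP radioligand; values expressed as IC₅₀ (nM).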
# Cynomolgus monkey [3] = assay: Ex-vivo inhibition of PAR1 in cynomolgus monkey assessed as inhibition of haTRAP-induced platelet aggregation at 1 mg/kg, po at 24 hrs by aggregometry; type: functional; conditions: Macaca fascicularis
# Procedure, shortened: (§1)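 Cynomolgus monkeys dosed orally in 20% PEG-HPBCD (hydrochloride salt for the 7a-hydroxy series); blood sampled at various times up to 24 h; haTRAP added to whole blood at 1 µM to trigger aggregation, measured by aggregometer; result given as % reduction in haTRAP-induced aggregation at the stated dose and time.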
# [4] = AUC (0 to 24 hrs) in cynomolgus monkey plasma at 1 mg/kg, po; type: ADME, organism-based, Macaca fascicularis; set-up: time < 24 hr, dose 1 mg/kg, route oral
# Cynomolgus monkey [5] = assay: Ex-vivo inhibition of PAR1 in cynomolgus monkey assessed as inhibition of haTRAP-induced platelet aggregation at 3 mg/kg, po at 24 hrs by aggregometry; type: functional; conditions: Macaca fascicularis; procedure, shortened: as §1
# [6] = AUC (0 to 24 hrs) in cynomolgus monkey at 1 mg/kg, po and 1 mg/kg, iv; type: ADME, organism-based, Macaca fascicularis; conditions: plasma
# Procedure, shortened: (§2)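 Full cynomolgus PK study: 1 mg/kg oral in 0.4% methylcellulose and 1 mg/kg intravenous in 20% HPBCD; AUC, oral Cmax, Tmax, half-life, Vd(ss) and clearance derived from plasma concentrations.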
# [7] = Half life in cynomolgus monkey at 1 mg/kg, po and 1 mg/kg, iv; type: ADME, organism-based, Macaca fascicularis; conditions: in vivo; procedure, shortened: as §2
# [8] = Volume of distribution at steady state in cynomolgus monkey at 1 mg/kg, po and 1 mg/kg, iv; type: ADME, organism-based, Macaca fascicularis; conditions: in vivo, read-out: Vdss; procedure, shortened: as §2
# [9] = Oral bioavailability in cynomolgus monkey at 1 mg/kg; type: ADME, organism-based, Macaca fascicularis; conditions: in vivo; procedure, shortened: as §2
# [10] = Cmax in cynomolgus monkey at 1 mg/kg, po; type: ADME, organism-based, Macaca fascicularis; set-up: dose 1 mg/kg, route oral; conditions: in vivo; procedure, shortened: as §2
# [11] = Tmax in cynomolgus monkey at 1 mg/kg, po and 1 mg/kg, iv; type: ADME, organism-based, Macaca fascicularis; conditions: in vivo; procedure, shortened: as §2
# [12] = Clearance in cynomolgus monkey at 1 mg/kg, po and 1 mg/kg, iv; type: ADME, organism-based, Macaca fascicularis; conditions: in vivo; procedure, shortened: as §2
# Cynomolgus monkey [13] = assay: Ex-vivo inhibition of PAR1 in cynomolgus monkey assessed as inhibition of haTRAP-induced platelet aggregation at 0.3 mg/kg, po by aggregometry; type: functional, organism-based; set-up: dose 0.3 mg/kg; conditions: Macaca fascicularis; procedure, shortened: as §1
# Cynomolgus monkey [14] = assay: Ex-vivo inhibition of PAR1 in cynomolgus monkey assessed as inhibition of haTRAP-induced platelet aggregation at 3 mg/kg, po at 6 hrs by aggregometry; type: functional; conditions: Macaca fascicularis; procedure, shortened: as §1
# [15] = AUC (0 to 24 hrs) in cynomolgus monkey plasma at 3 mg/kg, po; type: ADME, organism-based, Macaca fascicularis; set-up: time < 24 hr, dose 3 mg/kg, route oral
# Cynomolgus monkey [16] = assay: Ex-vivo inhibition of PAR1 in cynomolgus monkey assessed as inhibition of haTRAP-induced platelet aggregation at 1 mg/kg, po by aggregometry; type: functional, organism-based; set-up: dose 1 mg/kg; conditions: Macaca fascicularis; procedure, shortened: as §1
smiles,measurement,setting,value
CC[C@H]1[C@H](/C=C/c2ccc(-c3ccccc3)cn2)[C@@H]2[C@@H](C)OC(=O)[C@@H]2C[C@@H]1C,AUC(0-t) at 6 h,[1],672 ng·h/mL
same,IC50,[2],8.8 nM
CC[C@H]1[C@H](/C=C/c2ccc(-c3cccc(C#N)c3)cn2)[C@@H]2[C@@H](C)OC(=O)[C@]2(O)C[C@@H]1C.Cl,inhibition in vivo at 1 mg/kg,Cynomolgus monkey [3],60%
same,AUC(0-t) at 24 h,[4],6280 ng·h/mL
CC[C@H]1[C@H](/C=C/c2ccc(-c3cccnc3)cn2)[C@@H]2[C@@H](C)OC(=O)[C@]2(O)C[C@@H]1C [listing 1 of 2 here],inhibition in vivo at 3 mg/kg,Cynomolgus monkey [5],45%
CC[C@H]1[C@H](/C=C/c2ccc(-c3ccccc3)cn2)[C@@H]2[C@@H](C)OC(=O)[C@]2(O)C[C@@H]1C.Cl,inhibition in vivo at 1 mg/kg,Cynomolgus monkey [3],65%
same,AUC(0-t),[6],3980 ng·h/mL
same,half-life,[7],642 min
same,Vd,[8],1.5 L/kg
same,bioavailability,[9],78%
same,Cmax,[10],397 ng/mL
same,Tmax,[11],1 h
same,AUC(0-t) at 24 h,[4],3820 ng·h/mL
same,clearance,[12],3.3 mL/min/kg
CC[C@H]1[C@H](/C=C/c2ccc(-c3ccccc3)cn2)[C@@H]2[C@@H](C)OC(=O)[C@]2(O)C[C@@H]1C,inhibition,Cynomolgus monkey [13],Active
same,inhibition,Cynomolgus monkey [5],Active
CC[C@H]1[C@H](/C=C/c2ccc(-c3ccccc3C)cn2)[C@@H]2[C@@H](C)OC(=O)[C@]2(O)C[C@@H]1C.Cl,inhibition in vivo at 3 mg/kg,Cynomolgus monkey [14],55%
same,AUC(0-t) at 24 h,[15],2720 ng·h/mL
CC[C@H]1[C@H](/C=C/c2ccc(-c3cccc(C#N)c3)cn2)[C@@H]2[C@@H](C)OC(=O)[C@@H]2C[C@@H]1C,IC50,[2],21 nM
CC[C@H]1[C@H](/C=C/c2ccc(-c3cccc(OC)c3)cn2)[C@@H]2[C@@H](C)OC(=O)[C@]2(O)C[C@@H]1C,inhibition,Cynomolgus monkey [16],inactive
CC[C@H]1[C@H](/C=C/c2ccc(-c3ccccc3F)cn2)[C@@H]2[C@@H](C)OC(=O)[C@@H]2C[C@@H]1C,AUC(0-t) at 6 h,[1],852 ng·h/mL
same,IC50,[2],22 nM
same,inhibition in vivo at 3 mg/kg,Cynomolgus monkey [5],45%
CC[C@H]1[C@H](/C=C/c2ccc(N3CCCC3)cn2)[C@@H]2[C@@H](C)OC(=O)[C@]2(O)C[C@@H]1C [listing 1 of 2 here],inhibition in vivo at 3 mg/kg,Cynomolgus monkey [14],100%
CC[C@H]1[C@H](/C=C/c2ccc(-c3ccccc3C)cn2)[C@@H]2[C@@H](C)OC(=O)[C@]2(O)C[C@@H]1C,AUC(0-t) at 6 h,[1],3160 ng·h/mL
same,IC50,[2],33 nM
CC[C@H]1[C@H](/C=C/c2ccc(-c3cccc(OC)c3)cn2)[C@@H]2[C@@H](C)OC(=O)[C@]2(O)C[C@@H]1C.Cl,AUC(0-t) at 24 h,[4],1210 ng·h/mL
CC[C@H]1[C@H](/C=C/c2ccc(N3CCCC3)cn2)[C@@H]2[C@@H](C)OC(=O)[C@]2(O)C[C@@H]1C [listing 2 of 2 here],AUC(0-t) at 6 h,[1],486 ng·h/mL
same,IC50,[2],64 nM
CC[C@H]1[C@H](/C=C/c2ccc(-c3ccc(OC)cc3)cn2)[C@@H]2[C@@H](C)OC(=O)[C@]2(O)C[C@@H]1C,IC50,[2],451 nM
CC[C@H]1[C@H](/C=C/c2ccc(-c3ccccc3C)cn2)[C@@H]2[C@@H](C)OC(=O)[C@@H]2C[C@@H]1C,IC50,[2],20 nM
CC[C@H]1[C@H](/C=C/c2ccc(-c3ccsc3)cn2)[C@@H]2[C@@H](C)OC(=O)[C@]2(O)C[C@@H]1C,AUC(0-t) at 6 h,[1],397 ng·h/mL
same,IC50,[2],4.6 nM
CC[C@H]1[C@H](/C=C/c2ccc(-c3cccnc3)cn2)[C@@H]2[C@@H](C)OC(=O)[C@]2(O)C[C@@H]1C [listing 2 of 2 here],AUC(0-t) at 6 h,[1],1900 ng·h/mL
same,IC50,[2],49 nM
CC[C@H]1[C@H](/C=C/c2ccc(-c3cc(Cl)ccc3Cl)cn2)[C@@H]2[C@@H](C)OC(=O)[C@@H]2C[C@@H]1C,IC50,[2],513 nM
